Published values pooled from the literature.
Read-out: cell growth or viability

Structure (SMILES)	cell line	method	time	IC50
C=C1C[C@@]23CC[C@H]4[C@@](C)(CCC[C@@]4(C)C(=O)O)[C@@H]2CC[C@@H]1C3	T47D	MTT	75 h	150 µM
O=C(CSc1nc2ccccc2s1)N/N=C/c1ccc(OCC(=O)Nc2cccc(Cl)c2)cc1	MOLT-4	MTS	72 h	7.7 µM
CCn1cc(/C=C(\C#N)C(=O)c2c[nH]c3ccccc23)c2ccccc21	MIA PaCa-2	MTT	48 h	> 40 µM
O=C(CSc1nc2ccccc2s1)N/N=C/c1ccc(OCC(=O)Nc2ccc([N+](=O)[O-])cc2)cc1	LN-229	MTS	72 h	4.39 µM
O=c1cc(OCc2cc(-c3ccc(C(F)(F)F)cc3)no2)c2ccccc2o1	LN-229	MTS	72 h	> 100 µM
Cc1c(-c2ccc(N3CCc4cccc(C(=O)Nc5nc6ccccc6s5)c4C3)nc2C(=O)O)cnn1CC12CC3CC(C1)CC(C(=O)NCCCCNc1cccc4c1C(=O)N(C1CCC(=O)NC1=O)C4=O)(C3)C2 (stereo not drawn)	MOLT-4	MTS	48 h	0.0302 µM
COc1cc([C@@H]2c3cc4c(cc3[C@@H](O[C@@H]3O[C@@H]5CO[C@@H](C)O[C@H]5[C@H](O)[C@H]3O)[C@H]3COC(=O)[C@H]23)OCO4)cc(OC)c1O	DU-145	MTT	–	0.5 µM
O=C(CSc1nc2ccccc2s1)N/N=C/c1ccc(OCC(=O)Nc2cccc([N+](=O)[O-])c2)cc1	MOLT-4	MTS	72 h	15.3 µM
NS(=O)(=O)c1ccc(-n2nc(C(=O)NN3C(=O)c4ccccc4C3=O)cc2-c2ccccc2)cc1	PaCa-2	fluorescence	48 h	35.4 µM
Cc1c(-c2ccc(N3CCc4cccc(C(=O)Nc5nc6ccccc6s5)c4C3)nc2C(=O)O)cnn1CC12CC3CC(C1)CC(C(=O)NCCOCCNc1cccc4c1C(=O)N(C1CCC(=O)NC1=O)C4=O)(C3)C2 (stereo not drawn)	MOLT-4	MTS	48 h	0.0516 µM
COc1cc([C@@H]2c3cc4c(cc3[C@@H](O[C@@H]3O[C@@H]5CO[C@@H](C)O[C@H]5[C@H](O)[C@H]3O)[C@H]3COC(=O)[C@H]23)OCO4)cc(OC)c1O	LN-229	MTS	72 h	0.02 µM
NS(=O)(=O)c1ccc(-n2nc(C(=O)NN=Cc3ccccc3O)cc2-c2ccccc2)cc1	PaCa-2	fluorescence	48 h	10.9 µM
COc1ccc(Nc2ncnc3c2ncn3Cc2ccc(C(=O)NO)cc2)cc1	Jurkat	MTT	72 h	0.7 µM
COC[C@H](NC(=O)c1ccn(S(C)(=O)=O)c1)C(=O)Nc1nc(-c2cccc(N3C[C@@H](C)O[C@@H](C)C3)n2)cs1	LNCaP	ATP luminescence	7 days	0.008 µM
Nc1ccccc1NC(=O)c1ccc(Cn2cnc3c(Nc4ccc(Cl)cc4)ncnc32)cc1	Jurkat	MTT	72 h	13.5 µM
CN(C)C(=O)c1cc2cnc(Nc3ccc(-c4ccc5c(=O)cc(N6CCOCC6)oc5c4)cc3)nc2n1C1CCCC1	NGP	ATP luminescence	72 h	0.21 µM
Cc1ncsc1-c1ccc([C@H](CC(=O)NCCCCNC(=O)c2nc(N3CCc4cccc(C(=O)Nc5nc6ccccc6s5)c4C3)ccc2-c2cnn(CC34CC5CC(CC(C5)C3)C4)c2C)NC(=O)[C@@H]2C[C@@H](O)CN2C(=O)[C@@H](NC(=O)C2(C#N)CC2)C(C)(C)C)cc1	MOLT-4	MTS	48 h	0.0313 µM
Cn1nnc2c(C(N)=O)ncn2c1=O	LN-229	MTT	–	6000 µM
FC(F)(F)c1ccc(-c2cc(COc3cc(C(F)(F)F)nc4ccccc34)on2)cc1	LN-229	MTS	72 h	> 100 µM
NS(=O)(=O)c1ccc(-n2nc(-c3nnc(CCl)o3)cc2-c2ccccc2)cc1	PaCa-2	fluorescence	48 h	26.3 µM
Cc1ncsc1-c1ccc([C@H](C)NC(=O)[C@@H]2C[C@@H](O)CN2C(=O)[C@@H](NC(=O)CCCCCCCS(=O)(=O)NC(=O)c2nc(N3CCc4cccc(C(=O)Nc5nc6ccccc6s5)c4C3)ccc2-c2cnn(CC34CC5CC(CC(C5)C3)C4)c2C)C(C)(C)C)cc1	MOLT-4	MTS	48 h	0.0037 µM
N#Cc1ccc(-c2cc(COc3cc(=O)oc4ccccc34)on2)cc1	LN-229	MTS	72 h	> 100 µM
COc1ccc(Nc2ncnc3c2ncn3Cc2ccc(C(=O)Nc3ccccc3N)cc2)cc1	Jurkat	MTT	72 h	9.74 µM
CC(C)C(=O)Nc1ccc([N+](=O)[O-])c(C(F)(F)F)c1	LNCaP	MTS	48 h	99.9 µM

Structure (SMILES)	cell line	method	time	IC50
O=C(NO)c1ccc(Cn2cnc3c(Nc4ccc(Cl)cc4)ncnc32)cc1	Jurkat	MTT	72 h	0.91 µM
COc1cc2[nH]cc(C(=O)C(C#N)=Cc3cn(Cc4ccc(Cl)cc4)c4ccccc34)c2cc1OC	MIA PaCa-2	MTT	48 h	> 40 µM
O=C(NO)c1ccc(Cn2cnc3c(Nc4cccc([N+](=O)[O-])c4)ncnc32)cc1	MOLT-4	MTT	72 h	0.92 µM
Clc1ccc(-c2cc(CNc3cccc4cccnc34)on2)c(Cl)c1	LN-229	MTS	72 h	54.4 µM
NS(=O)(=O)c1ccc(-n2nc(-c3nnc(S)o3)cc2-c2ccccc2)cc1	PaCa-2	fluorescence	48 h	34.2 µM
CCCOc1ccc2[nH]cc(C(=O)C(C#N)=Cc3cn(C)c4ccccc34)c2c1	MIA PaCa-2	MTT	48 h	28.9 µM
COC(=O)c1cc(C(C)=NNc2nc(-c3cccc4cc[nH]c34)cs2)ccc1O	T47D	MTT	96 h	20.8 µM
Cc1c(-c2ccc(N3CCc4cccc(C(=O)Nc5nc6ccccc6s5)c4C3)nc2C(=O)NCCOCCOCCOCCO)cnn1CC12CC3CC(CC(C3)C1)C2	MOLT-4	MTS	48 h	0.0169 µM
Nc1ccccc1NC(=O)c1ccc(Cn2cnc3c(Nc4ccc(Br)cc4F)ncnc32)cc1	Jurkat	MTT	72 h	4.73 µM
Nc1cccc2c1C(=O)N(C1CCC(=O)NC1=O)C2=O (stereo not drawn)	SU-DHL-2	CCK-8	7 days	1.5 µM
O=C(CSc1nc2ccccc2s1)N/N=C/c1ccc(OCC(=O)Nc2cccc(Br)c2)cc1	LN-229	MTS	72 h	65.5 µM
c1ccc(-c2cc(CNc3cccc4cccnc34)on2)cc1	LN-229	MTS	72 h	33.7 µM
COc1cccc2c1C(=O)c1c(O)c3c(c(O)c1C2=O)C[C@@](O)(C(=O)CO)C[C@@H]3O[C@H]1C[C@H](N)[C@H](O)[C@H](C)O1	Jurkat	–	96 h	0.0339 µM
Cc1c(-c2ccc(N3CCc4cccc(C(=O)Nc5nc6ccccc6s5)c4C3)nc2C(=O)NCCCCNc2cccc3c2C(=O)N(C2CCC(=O)NC2=O)C3=O)cnn1CC12CC3CC(CC(C3)C1)C2 (stereo not drawn)	MOLT-4	MTS	48 h	0.126 µM
COc1ccc2c(C(=O)C(C#N)=Cc3cn(Cc4ccc(Cl)cc4)c4ccccc34)c[nH]c2c1	MIA PaCa-2	MTT	48 h	7.9 µM
O=c1cc(OCc2cc(-c3ccccn3)no2)c2ccccc2o1	LN-229	MTS	72 h	> 100 µM
COc1ccc2[nH]cc(C(=O)C(C#N)=Cc3cn(C)c4ccccc34)c2c1	MIA PaCa-2	MTT	48 h	4.5 µM
O=C(CSc1nc2ccccc2s1)N/N=C/c1ccc(OCC(=O)Nc2ccc(Br)cc2)cc1	LN-229	MTS	72 h	27.8 µM
NS(=O)(=O)c1ccc(-n2nc(C(=O)NN3C(=O)CCC3=O)cc2-c2ccccc2)cc1	PaCa-2	fluorescence	48 h	27.4 µM
FC(F)(F)c1ccc(-c2cc(CNc3cccc4cccnc34)on2)cc1	LN-229	MTS	72 h	51.8 µM
Cc1c(-c2ccc(N3CCc4cccc(C(=O)Nc5nc6ccccc6s5)c4C3)nc2C(=O)NCCCCCCCCNc2cccc3c2C(=O)N(C2CCC(=O)NC2=O)C3=O)cnn1CC12CC3CC(CC(C3)C1)C2 (stereo not drawn)	MOLT-4	MTS	48 h	> 2 µM
Nc1nnc(-c2ccccc2O)cc1N1CC2CCC(C1)N2c1ccnc(F)c1	LNCaP	ATP luminescence	7 days	> 1 µM
CCNC(=O)c1nc(N2CCc3cccc(C(=O)Nc4nc5ccccc5s4)c3C2)ccc1-c1cnn(CC23CC4CC(CC(C4)C2)C3)c1C	MOLT-4	MTS	48 h	0.481 µM
CCn1cc(C=C(C#N)C(=O)c2c[nH]c3cc(OC)c(OC)cc23)c2ccccc21	MIA PaCa-2	MTT	48 h	13 µM
